Data published in ChEMBL document CHEMBL1124684, “Studies on prodrugs. 10. Possible mechanism of N-dealkylation of N-masked norfloxacins having several active methylene groups” (J Med Chem, 1989).

Experiments:
[1] = (§1) Compound was evaluated for Area under curve in mice; type: ADME, organism-based; parameters: concentration or dose not given beside the values; details: mouse, in vivo
Mus musculus [2] = organism: Mus musculus; test: as §1; type: ADME, organism-based; parameters: concentration or dose not given beside the values; details: in vivo
Mus musculus [3] = test: Serum concentration of the liberated Norfloxacin after oral administration 100 mg/kg in mice after the 1.0 h; type: functional, organism-based; parameters: dose 100 mg/kg
Method in brief: (§2)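 Mice dosed orally at 100 mg/kg, suspended in 0.5% sodium carboxymethylcellulose. Animals killed by bleeding at 0.5, 1.0, 2.0 and 4.0 h; blood centrifuged, serum adjusted. NFLX in serum quantified by HPLC with UV detection at 280 nm. Stability of the masked compounds at pH 7.4 and 37 °C was checked beforehand by HPLC.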

Mus musculus [4] = test: Serum concentration of the liberated Norfloxacin after oral administration 100 mg/kg in mice after the 2.0 h; type: functional, organism-based; parameters: dose 100 mg/kg; method in brief: as §2
Mus musculus [5] = test: Serum concentration of the liberated Norfloxacin after oral administration 100 mg/kg in mice after the 4.0 h; type: functional, organism-based; parameters: dose 100 mg/kg; method in brief: as §2
Mus musculus [6] = test: (§3) Serum concentration of the liberated Norfloxacin after oral administration (100 mg/kg) in mice after 0.5 hr; type: functional, organism-based; method in brief: as §2
Mus musculus [7] = test: Serum concentration of the liberated Norfloxacin after oral administration (100 mg/kg) in mice after 1.0 hr; type: functional, organism-based; method in brief: as §2
Mus musculus [8] = test: Serum concentration of the liberated Norfloxacin after oral administration (100 mg/kg) in mice after 2.0 hr; type: functional, organism-based; method in brief: as §2
Mus musculus [9] = test: Serum concentration of the liberated Norfloxacin after oral administration (100 mg/kg) in mice after 4.0h; type: functional, organism-based; method in brief: as §2
Mus musculus [10] = test: Serum concentration of the liberated Norfloxacin after oral administration 100 mg/kg in mice after the 0.5 h; type: functional, organism-based; parameters: dose 100 mg/kg; method in brief: as §2
Mus musculus [11] = test: Serum concentration of the liberated Norfloxacin after oral administration (100 mg/kg) in mice after 0.5 hr; ND is not detected; type: functional, organism-based; method in brief: as §2
Mus musculus [12] = test: Serum concentration of the liberated Norfloxacin after oral administration (100 mg/kg) in mice after 2.0h; ND is not detected; type: functional, organism-based; method in brief: as §2
Mus musculus [13] = test: Serum concentration of the liberated Norfloxacin after oral administration (100 mg/kg) in mice after 4.0h; ND is not detected; type: functional, organism-based; method in brief: as §2
Mus musculus [14] = test: Serum concentration of the liberated Norfloxacin after oral administration (100 mg/kg) in mice after 1.0h; ND is not detected; type: functional, organism-based; method in brief: as §2
Mus musculus [15] = test: as §3; type: functional, organism-based; method in brief: as §2; remark: listed apart in the source

| SMILES | AUC [1] | AUC (Mus musculus [2]) | Serum concentration (Mus musculus [3]) | Serum concentration (Mus musculus [4]) | Serum concentration (Mus musculus [5]) | Serum concentration (Mus musculus [6]) | Serum concentration (Mus musculus [7]) | Serum concentration (Mus musculus [8]) | Serum concentration (Mus musculus [9]) | Serum concentration (Mus musculus [10]) | Serum concentration (Mus musculus [11]) | Serum concentration (Mus musculus [12]) | Serum concentration (Mus musculus [13]) | Serum concentration (Mus musculus [14]) | Serum concentration (Mus musculus [15]) |
| --- | --- | --- | --- | --- | --- | --- | --- | --- | --- | --- | --- | --- | --- | --- | --- |
| CCn1cc(C(=O)O)c(=O)c2cc(F)c(N3CCN(C(C)C(C)=O)CC3)cc21 (stereo not drawn) | 5710 ng·h/mL | 5710 ng·h/mL | 1.68 µg/mL | 1.67 µg/mL | 0.63 µg/mL | 2.63 µg/mL | 1.68 µg/mL | 1.67 µg/mL | 0.63 µg/mL | 2.63 µg/mL | – | – | – | – | – |
| CCn1cc(C(=O)O)c(=O)c2cc(F)c(N3CCNCC3)cc21 [NORFLOXACIN] | 6490 ng·h/mL | 6490 ng·h/mL | 2.02 µg/mL | 1.12 µg/mL | 0.56 µg/mL | 3.47 µg/mL | 2.02 µg/mL | 1.12 µg/mL | 0.56 µg/mL | 3.47 µg/mL | – | – | – | – | – |
| CCn1cc(C(=O)O)c(=O)c2cc(F)c(N3CCN(CC#N)CC3)cc21 | 3060 ng·h/mL | 3060 ng·h/mL | 0.75 µg/mL | 1.15 µg/mL | 0.63 µg/mL | 0.29 µg/mL | 0.75 µg/mL | 1.15 µg/mL | 0.63 µg/mL | 0.29 µg/mL | – | – | – | – | – |
| CCn1cc(C(=O)O)c(=O)c2cc(F)c(N3CCN(CC(C)O)CC3)cc21 (stereo not drawn) | – | – | – | – | – | – | – | – | – | – | Not detected | Not detected | Not detected | Not detected | – |
| CCn1cc(C(=O)O)c(=O)c2cc(F)c(N3CCN(CC(C)=O)CC3)cc21 | 22000 ng·h/mL | 22010 ng·h/mL | 5.74 µg/mL | 3.96 µg/mL | 2.62 µg/mL | 6.33 µg/mL | 5.74 µg/mL | 3.96 µg/mL | 2.62 µg/mL | – | – | – | – | – | 6.33 µg/mL |
| CCOC(=O)CN1CCN(c2cc3c(cc2F)c(=O)c(C(=O)O)cn3CC)CC1 | 3900 ng·h/mL | 3900 ng·h/mL | 1.37 µg/mL | 0.38 µg/mL | 0.42 µg/mL | 3.77 µg/mL | 1.37 µg/mL | 0.38 µg/mL | 0.42 µg/mL | 3.77 µg/mL | – | – | – | – | – |
| CCn1cc(C(=O)O)c(=O)c2cc(F)c(N3CCN(C(C)(C)C(C)=O)CC3)cc21 | – | – | – | – | – | – | – | – | – | – | Not detected | Not detected | Not detected | Not detected | – |
